Common to all, as to assay type: cell-based
Data set [1] deals with MDA-MB-231 breast cancer cells. The experiment in a line: MTT antiproliferative assay, MDA-MB-231. The note with it: Homo sapiens, MDA-MB-231, 24 h, read-out: Antiproliferative activity (IC50) MDA-MB-231. A digest of the protocol:
(§1)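 Cells were seeded at 2×10^3 per well and left to adhere for 24 h. Test compound was then added at 0–100 µM final, and cells were incubated for 24 h at 37 °C. MTT was added for 4 h, […]. Absorbance was read at 540 nm and growth compared with untreated cells. IC50 was taken from a dose-response curve.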

Data set [2] concerns MCF-7 breast cancer cells. The experiment in a line: MTT antiproliferative assay, MCF-7. The note with it: Homo sapiens, MCF7, 24 h, read-out: Antiproliferative activity (IC50) MCF-7. A digest of the protocol:
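Cells seeded at 2×10^3 per well and left 24 h to adhere, then exposed to test compound (0–100 µM, final) for 24 h at 37 °C. MTT added for 4 h, a second MTT addition followed by overnight incubation, and absorbance read at 540 nm. Growth compared with untreated cells; IC50 derived from dose-response curves.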
(Formazan colour is commonly taken as a measure of viable cells.)

Data set [3] deals with MDA-MB-231/ADR breast cancer cells. Nature of the data set: MTT antiproliferative assay, MDA-MB-231/ADR. To be noted: Homo sapiens, MDA-MB-231, 24 h, read-out: Antiproliferative activity (IC50) MDA-MB-231/ADR. A digest of the protocol:
as §1

Data set [4] is described as follows: MTT cytotoxicity towards normal breast cells. To be noted: human, MCF-10A normal breast cells.
The subject of data set [5] is normal MCF-10A breast cells. Nature of the data set: MTT cytotoxicity towards normal breast cells. The note with it: SI: IC50(MCF-10A)/IC50(MCF-7) or IC50(MCF-10A)/IC50(MDA-MB-231).

Each structure is given as a SMILES string.

Take `C[C@@H]1CC[C@H]2[C@@H](C)C(OC(=O)CCCN3C(=O)C(=O)c4ccccc43)O[C@@H]3O[C@@]4(C)CC[C@@H]1[C@]32OO4` (stereo partly drawn) [Hybrid 4a, (3R,5aS,6R,8aS,9R,12R,12aR)-3,6,9-trimethyldecahydro-12H-3,12-epoxy[1,2]dioxepino[4,3-i]isochromen-10-yl 4-(2,3-dioxoindolin-1-yl)butanoate]: the results for the IC50 in data set [1], in data set [2] and in data set [3] were 14.9 µM, 13.6 µM and 49.6 µM, respectively. The compound also displayed an IC50 at 24 h in data set [4] greater than 100 µM. For the same compound, the “Selectivity index (SI)” value in data set [5] is given as greater than 7.33.

Regarding `CCON=C1C(=O)N(CCCC(=O)OC2O[C@@H]3O[C@@]4(C)CC[C@H]5[C@H](C)CC[C@@H]([C@H]2C)[C@@]35OO4)c2ccc(F)cc21` (stereo partly drawn) [Hybrid 5e, (3R,5aS,6R,8aS,9R,12R,12aR)-3,6,9-trimethyldecahydro-12H-3,12-epoxy[1,2]dioxepino[4,3-i]isochromen-10-yl 4-(3-(ethoxyimino)-5-fluoro-2-oxoindolin-1-yl)butanoate], the IC50 in data set [1] was 8.12 µM; in data set [2], 15.9 µM; in data set [3], greater than 100 µM. In data set [4], this compound had an IC50 at 24 h greater than 100 µM. The “Selectivity index (SI)” value in data set [5] was greater than 6.29.

As for `Cc1ccc2c(c1)C(=NOCc1ccccc1)C(=O)N2CCCC(=O)OC1O[C@@H]2O[C@@]3(C)CC[C@H]4[C@H](C)CC[C@@H]([C@H]1C)[C@@]24OO3` (stereo partly drawn) [Hybrid 5h, (3R,5aS,6R,8aS,9R,12R,12aR)-3,6,9-trimethyldecahydro-12H-3,12-epoxy[1,2]dioxepino[4,3-i]isochromen-10-yl 4-(3-((benzyloxy)imino)-5-methyl-2-oxoindolin-1-yl)butanoate], the IC50 in data set [1], in data set [2] and in data set [3] was greater than 100 µM each time.

`CON=C1C(=O)N(CCCC(=O)OC2O[C@@H]3O[C@@]4(C)CC[C@H]5[C@H](C)CC[C@@H]([C@H]2C)[C@@]35OO4)c2ccccc21` (stereo partly drawn) [Hybrid 5a, (3R,5aS,6R,8aS,9R,12R,12aR)-3,6,9-trimethyldecahydro-12H-3,12-epoxy[1,2]dioxepino[4,3-i]isochromen-10-yl 4-(3-(methoxyimino)-2-oxoindolin-1-yl)butanoate]: the IC50 in data set [1] was greater than 100 µM; in data set [2], 19.1 µM; in data set [3] it was 52.2 µM. In data set [4], this compound returned an IC50 at 24 h greater than 100 µM. Also, the “Selectivity index (SI)” value in data set [5] was greater than 5.23.

Take `CON=C1C(=O)N(CCCC(=O)OC2O[C@@H]3O[C@@]4(C)CC[C@H]5[C@H](C)CC[C@@H]([C@H]2C)[C@@]35OO4)c2ccc(F)cc21` (stereo partly drawn) [Hybrid 5d, (3R,5aS,6R,8aS,9R,12R,12aR)-3,6,9-trimethyldecahydro-12H-3,12-epoxy[1,2]dioxepino[4,3-i]isochromen-10-yl 4-(3-(methoxyimino)-5-fluoro-2-oxoindolin-1-yl)butanoate]: the IC50 is greater than 100 µM in data set [1], 6.07 µM in data set [2] and greater than 100 µM in data set [3]. The IC50 at 24 h in data set [4] is greater than 100 µM.

`COc1ccc2c(c1)C(=O)C(=O)N2CCCC(=O)OC1O[C@@H]2O[C@@]3(C)CC[C@H]4[C@H](C)CC[C@@H]([C@H]1C)[C@@]24OO3` (stereo partly drawn) [Hybrid 4d, (3R,5aS,6R,8aS,9R,12R,12aR)-3,6,9-trimethyldecahydro-12H-3,12-epoxy[1,2]dioxepino[4,3-i]isochromen-10-yl 4-(5-methoxy-2,3-dioxoindolin-1-yl)butanoate]: the IC50 in data set [1] was 15.1 µM; in data set [2] it was 18.1 µM; in data set [3], 20.1 µM. In data set [4], the IC50 at 24 h was greater than 100 µM. In addition, the “Selectivity index (SI)” value in data set [5] is listed as greater than 5.52.

For the compound `COc1ccc2c(c1)C(=NOCc1ccccc1)C(=O)N2CCCC(=O)OC1O[C@@H]2O[C@@]3(C)CC[C@H]4[C@H](C)CC[C@@H]([C@H]1C)[C@@]24OO3` (stereo partly drawn) [Hybrid 5k, (3R,5aS,6R,8aS,9R,12R,12aR)-3,6,9-trimethyldecahydro-12H-3,12-epoxy[1,2]dioxepino[4,3-i]isochromen-10-yl 4-(3-((benzyloxy)imino)-5-methoxy-2-oxoindolin-1-yl)butanoate], the IC50 in data set [1], in data set [2] and in data set [3] was greater than 100 µM each time.

Turning to `CCON=C1C(=O)N(CCCC(=O)OC2O[C@@H]3O[C@@]4(C)CC[C@H]5[C@H](C)CC[C@@H]([C@H]2C)[C@@]35OO4)c2ccc(C)cc21` (stereo partly drawn) [Hybrid 5g, (3R,5aS,6R,8aS,9R,12R,12aR)-3,6,9-trimethyldecahydro-12H-3,12-epoxy[1,2]dioxepino[4,3-i]isochromen-10-yl 4-(3-(ethoxyimino)-5-methyl-2-oxoindolin-1-yl)butanoate], the IC50 in data set [1], in data set [2] and in data set [3] was greater than 100 µM each time.

`C[C@@H]1CC[C@H]2[C@@H](C)C(OC(=O)CCCN3C(=O)C(=NOCc4ccccc4)c4ccccc43)O[C@@H]3O[C@@]4(C)CC[C@@H]1[C@]32OO4` (stereo partly drawn) [Hybrid 5c, (3R,5aS,6R,8aS,9R,12R,12aR)-3,6,9-trimethyldecahydro-12H-3,12-epoxy[1,2]dioxepino[4,3-i]isochromen-10-yl 4-(3-((benzyloxy)imino)-2-oxoindolin-1-yl)butanoate]: the IC50 in data set [1] was 2.39 µM; in data set [2], greater than 100 µM; in data set [3] it was 3.95 µM. For the same compound, the IC50 at 24 h in data set [4] was greater than 100 µM.

In the case of `C[C@@H]1CC[C@H]2[C@@H](C)C(OC(=O)CCCN3C(=O)C(=O)c4cc(F)ccc43)O[C@@H]3O[C@@]4(C)CC[C@@H]1[C@]32OO4` (stereo partly drawn) [Hybrid 4b, (3R,5aS,6R,8aS,9R,12R,12aR)-3,6,9-trimethyldecahydro-12H-3,12-epoxy[1,2]dioxepino[4,3-i]isochromen-10-yl 4-(5-fluoro-2,3-dioxoindolin-1-yl)butanoate], the values for the IC50 in data set [1], in data set [2] and in data set [3] were 50 µM, 13.1 µM and greater than 100 µM, respectively. Further, in data set [4], the IC50 at 24 h is greater than 100 µM. The “Selectivity index (SI)” value in data set [5] is on record as greater than 7.62.

Take `CON=C1C(=O)N(CCCC(=O)OC2O[C@@H]3O[C@@]4(C)CC[C@H]5[C@H](C)CC[C@@H]([C@H]2C)[C@@]35OO4)c2ccc(OC)cc21` (stereo partly drawn) [Hybrid 5i, (3R,5aS,6R,8aS,9R,12R,12aR)-3,6,9-trimethyldecahydro-12H-3,12-epoxy[1,2]dioxepino[4,3-i]isochromen-10-yl 4-(5-methoxy-3-(methoxyimino)-2-oxoindolin-1-yl)butanoate]: the IC50 in data set [1], in data set [2] and in data set [3] was greater than 100 µM throughout.

For `Cc1ccc2c(c1)C(=O)C(=O)N2CCCC(=O)OC1O[C@@H]2O[C@@]3(C)CC[C@H]4[C@H](C)CC[C@@H]([C@H]1C)[C@@]24OO3` (stereo partly drawn) [Hybrid 4c, (3R,5aS,6R,8aS,9R,12R,12aR)-3,6,9-trimethyldecahydro-12H-3,12-epoxy[1,2]dioxepino[4,3-i]isochromen-10-yl 4-(5-methyl-2,3-dioxoindolin-1-yl)butanoate], the IC50 is 32.9 µM in data set [1], greater than 100 µM in data set [2] and greater than 100 µM in data set [3].

For `CCON=C1C(=O)N(CCCC(=O)OC2O[C@@H]3O[C@@]4(C)CC[C@H]5[C@H](C)CC[C@@H]([C@H]2C)[C@@]35OO4)c2ccc(OC)cc21` (stereo partly drawn) [Hybrid 5j, (3R,5aS,6R,8aS,9R,12R,12aR)-3,6,9-trimethyldecahydro-12H-3,12-epoxy[1,2]dioxepino[4,3-i]isochromen-10-yl 4-(3-(ethoxyimino)-5-methoxy-2-oxoindolin-1-yl)butanoate], the IC50 in data set [1], in data set [2] and in data set [3] was greater than 100 µM each time.
